This note sets out measurements from ChEMBL document CHEMBL1126277, “6-substituted decahydroisoquinoline-3-carboxylic acids as potent and selective conformationally constrained NMDA receptor antagonists” (J Med Chem, 1992).

In test [1] the test system is Mus musculus. The test can be described thus: Minimum effective dose measures the in vivo N-methyl-D-aspartate glutamate receptor antagonist activity of compound and its ability to protect mice from lethality induced by 200 mg/kg ip injection of NMDA. The test is classed as functional. As to conditions: route intraperitoneal, read-out: MED. The method, boiled down: (§1)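 Mice were given the compound ip 30 min before an ip challenge of NMDA at 200 mg/kg, a dose lethal to ≥95% of animals. Survival was scored with five animals tested per dose. MED was taken as the lowest dose protecting >50% of animals, meaning at least three of five survived.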

The target in test [2] is Glutamate NMDA receptor. The test can be described thus: Displacement of [3H]CGS-19,755 from glutamate recognition site of N-methyl-D-aspartate glutamate receptor complex. The class given is protein-complex assay, Rattus norvegicus.
Test [3] in a line: In vitro inhibition of 40 uM NMDA induced depolarization in rat cortical slices.
Test [4] deals with Mus musculus. The test can be described thus: Minimum effective dose measures the in vivo NMDA antagonist activity of compound and its ability to protect mice from lethality induced by 200 mg/kg ip injection of NMDA. The class given is functional. The note with it: route intraperitoneal; for MED: NMDA challenge 200 mg/kg, 200 mg/kg; for minimal effective dose: Mus musculus, ip, read-out: MED. The method, boiled down: as §1

Test [5] addresses Glutamate NMDA receptor. The test can be described thus: In vitro compound's ability to displace [3H]-CGS-19,755 binding as a measure of its affinity for the glutamate recognition site on the NMDA receptor complex. The test is classed as protein-complex assay.

Take `O=C(O)C1CC2CC(CP(=O)(O)O)CCC2CN1` (stereo not drawn): in test [1], the minimal effective dose was greater than 160 mg/kg. The IC50 in test [2] is greater than 10 µM; in test [3] it was greater than 100 µM.

As to `O=C(O)C1Cc2cc(Cc3nnn[nH]3)ccc2CN1` (stereo not drawn), in test [1], the minimal effective dose is greater than 160 mg/kg. The IC50 in test [3] turned out to be 36.6 µM.

With `O=C(O)C1CC2C[C@@H](Cc3nnn[nH]3)CCC2CN1` (stereo in doubt; 32a), in test [4], the MED turned out to be 2.5 mg/kg. This compound yielded an IC50 in test [3] of 1.39 µM.

Turning to `CN1CCC2(CCCC(CP(=O)(O)O)C2)CC1C(=O)O` (stereo not drawn), the IC50 in test [5] was greater than 10 µM. Also, the minimal effective dose in test [4] is greater than 160 mg/kg.

On to `O=C(O)[C@@H]1C[C@H](CP(=O)(O)O)CCN1` [SELFOTEL], for which, in test [3], the IC50 is 1.6 µM.

As for `O=C(O)C1NCCC2CC(Cc3nnn[nH]3)CCC21` (stereo not drawn), the minimal effective dose in test [1] came to 160 mg/kg. In test [3], the 50% inhibitory concentration (IC50) turned out to be 7.8 µM.

For the compound `O=C(O)C1Cc2cc(CP(=O)(O)O)ccc2CN1` (stereo not drawn), in test [1], the minimal effective dose is greater than 160 mg/kg. The half-maximal inhibitory concentration (IC50) stood at 13.8 µM in test [2] and 34.4 µM in test [3].

Regarding `O=C(O)C1CC2C[C@@H](Cc3nnn[nH]3)CCC2CN1` (stereo in doubt; 32b), the MED in test [4] was determined as 40 mg/kg. Besides, in test [3], the IC50 was determined as 4.8 µM.

Consider `O=C(O)[C@@H]1C[C@H]2CC(Cc3nnn[nH]3)CC[C@H]2N1` (stereo partly drawn), for which the minimal effective dose in test [1] is greater than 160 mg/kg. Also, the IC50 was greater than 10 µM in test [2] and greater than 100 µM in test [3].

For the compound `O=C(O)C1CC2CC(Cc3nnn[nH]3)CCC2CN1` (stereo not drawn), the minimal effective dose in test [1] was greater than 160 mg/kg. Besides, the IC50 in test [2] is greater than 10 µM; in test [3] it was greater than 100 µM.

Regarding `O=C(O)[C@@H]1C[C@H]2CC(CP(=O)(O)O)CC[C@H]2N1` (stereo partly drawn), the minimal effective dose in test [1] is greater than 160 mg/kg. In addition, the IC50 was greater than 10 µM in test [2] and greater than 100 µM in test [3].

For the compound `O=C(O)[C@H]1C[C@@H](Cc2nnn[nH]2)CCN1`, in test [4], the minimal effective dose is 5 mg/kg. The compound further returned an IC50 in test [3] of 4.2 µM.
